Test results from ChEMBL document CHEMBL1157620, “1-(Aryl)-6-[alkoxyalkyl]-3-azabicyclo[3.1.0]hexanes and 6-(aryl)-6-[alkoxyalkyl]-3-azabicyclo[3.1.0]hexanes: a new series of potent and selective triple reuptake inhibitors” (J Med Chem, 2010).
Calls of active or inactive are those of the source. The calls are words filed in the database; no cut-off is given here.

How the values were obtained:
[1] = biological target: T1, Sodium-dependent dopamine transporter (Homo sapiens, UniProt Q01959); assay: Displacement of [3H]WIN-35428 from human recombinant DAT expressed in BacMam virus-transduced cells by scintillation proximity assay; format: cell-based
T1 sequence (Q01959 whole entry): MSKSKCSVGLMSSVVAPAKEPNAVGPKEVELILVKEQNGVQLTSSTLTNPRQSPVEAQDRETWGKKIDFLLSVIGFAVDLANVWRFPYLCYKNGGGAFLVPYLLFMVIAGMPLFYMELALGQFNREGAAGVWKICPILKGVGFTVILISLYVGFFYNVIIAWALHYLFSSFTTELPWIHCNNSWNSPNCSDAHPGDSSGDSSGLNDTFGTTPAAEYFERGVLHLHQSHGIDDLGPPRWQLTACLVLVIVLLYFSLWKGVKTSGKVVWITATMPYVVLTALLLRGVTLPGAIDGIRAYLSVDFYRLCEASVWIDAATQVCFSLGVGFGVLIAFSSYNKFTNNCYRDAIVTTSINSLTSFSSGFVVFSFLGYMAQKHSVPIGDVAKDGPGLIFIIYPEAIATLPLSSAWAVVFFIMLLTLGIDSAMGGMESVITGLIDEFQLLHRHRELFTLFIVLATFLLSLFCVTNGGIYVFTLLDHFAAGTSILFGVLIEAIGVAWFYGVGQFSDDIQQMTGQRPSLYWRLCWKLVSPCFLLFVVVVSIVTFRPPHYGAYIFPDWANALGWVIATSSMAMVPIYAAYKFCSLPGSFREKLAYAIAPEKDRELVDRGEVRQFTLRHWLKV

[2] = biological target: T2, Sodium-dependent noradrenaline transporter (Homo sapiens, UniProt P23975); assay: Displacement of [3H]nisoxetine from human recombinant NET expressed in BacMam virus-transduced cells by scintillation proximity assay; format: cell-based
T2 sequence (P23975 whole entry): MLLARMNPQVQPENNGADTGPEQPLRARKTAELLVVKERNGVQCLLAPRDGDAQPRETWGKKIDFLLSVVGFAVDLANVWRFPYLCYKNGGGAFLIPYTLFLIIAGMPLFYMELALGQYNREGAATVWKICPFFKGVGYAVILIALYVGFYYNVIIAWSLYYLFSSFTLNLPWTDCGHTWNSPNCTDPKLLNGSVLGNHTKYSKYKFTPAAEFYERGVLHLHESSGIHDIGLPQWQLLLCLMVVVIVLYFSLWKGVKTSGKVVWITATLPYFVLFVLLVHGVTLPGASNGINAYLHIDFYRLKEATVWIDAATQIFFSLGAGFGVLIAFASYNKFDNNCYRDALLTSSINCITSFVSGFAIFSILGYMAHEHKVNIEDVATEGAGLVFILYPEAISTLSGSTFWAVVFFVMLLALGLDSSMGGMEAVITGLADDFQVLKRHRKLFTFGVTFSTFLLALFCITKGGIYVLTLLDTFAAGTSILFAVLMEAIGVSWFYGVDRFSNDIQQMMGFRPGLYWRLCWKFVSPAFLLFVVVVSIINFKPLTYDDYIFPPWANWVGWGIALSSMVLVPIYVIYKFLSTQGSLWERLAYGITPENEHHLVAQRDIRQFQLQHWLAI
Outline: (§1)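 BacMam-transduced membranes in SPA format. SERT: 1 mg/mL beads, 6 μg/mL membranes, 3 nM [3H]citalopram. NET: 2 mg/mL beads, 40 μg/mL membranes, 10 nM [3H]nisoxetine. Incubated overnight at room temperature; pKi from pIC50 by Cheng-Prusoff.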

[3] = biological target: T3, Sodium-dependent serotonin transporter (Homo sapiens, UniProt P31645); assay: Displacement of [3H]citalopram from human recombinant SERT expressed in BacMam virus-transduced cells by scintillation proximity assay; format: cell-based; outline: as §1
T3 sequence (P31645 whole entry): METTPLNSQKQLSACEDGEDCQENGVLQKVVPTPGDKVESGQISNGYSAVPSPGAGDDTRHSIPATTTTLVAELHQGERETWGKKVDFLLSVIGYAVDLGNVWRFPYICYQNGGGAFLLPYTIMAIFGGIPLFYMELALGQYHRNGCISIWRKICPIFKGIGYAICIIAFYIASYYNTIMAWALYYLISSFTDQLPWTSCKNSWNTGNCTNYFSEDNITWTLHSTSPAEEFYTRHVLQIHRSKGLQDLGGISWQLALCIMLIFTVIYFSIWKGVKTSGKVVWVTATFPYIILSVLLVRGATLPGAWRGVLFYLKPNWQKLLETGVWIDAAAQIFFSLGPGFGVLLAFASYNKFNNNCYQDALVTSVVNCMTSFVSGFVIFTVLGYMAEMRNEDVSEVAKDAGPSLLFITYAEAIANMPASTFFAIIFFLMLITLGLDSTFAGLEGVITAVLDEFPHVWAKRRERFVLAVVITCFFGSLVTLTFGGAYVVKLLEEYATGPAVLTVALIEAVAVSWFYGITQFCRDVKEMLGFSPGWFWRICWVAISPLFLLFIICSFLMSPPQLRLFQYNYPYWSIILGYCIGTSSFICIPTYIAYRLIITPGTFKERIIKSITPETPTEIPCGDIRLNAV

Cytochrome P450 1A2 = biological target: T4, Cytochrome P450 1A2 (Homo sapiens, UniProt P05177); assay: Inhibition of human CYP1A2 by fluorescence assay; format: ADME
T4 sequence (P05177 whole entry): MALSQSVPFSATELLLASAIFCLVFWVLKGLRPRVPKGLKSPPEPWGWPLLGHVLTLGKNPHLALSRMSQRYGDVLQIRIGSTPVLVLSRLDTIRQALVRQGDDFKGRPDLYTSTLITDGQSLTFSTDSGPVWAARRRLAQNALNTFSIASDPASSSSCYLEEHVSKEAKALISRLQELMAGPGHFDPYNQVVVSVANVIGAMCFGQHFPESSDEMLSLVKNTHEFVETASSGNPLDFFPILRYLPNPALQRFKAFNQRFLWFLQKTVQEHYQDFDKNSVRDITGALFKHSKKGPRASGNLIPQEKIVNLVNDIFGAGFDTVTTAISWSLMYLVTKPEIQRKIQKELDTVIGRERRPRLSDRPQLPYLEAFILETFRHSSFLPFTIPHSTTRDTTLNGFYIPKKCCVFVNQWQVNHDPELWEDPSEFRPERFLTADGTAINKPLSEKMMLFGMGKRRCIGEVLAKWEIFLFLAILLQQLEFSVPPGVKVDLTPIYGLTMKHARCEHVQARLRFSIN
Outline: (§2)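 Recombinant human P450 bactosomes (0.1 mg/mL) in 50 mM phosphate, pH 7.4. Test compound at 0.1-10 μM, preincubated 10 min at 37 °C with fluorogenic substrate: ethoxyresorufin 0.5 μM (1A2), FCA 50 μM (2C9), BMC 10 μM (2C19), MMC 10 μM (2D6).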

Cytochrome P450 2C9 = Cytochrome P450 2C9 (Homo sapiens, UniProt P11712); assay: Inhibition of human CYP2C9 by fluorescence assay; format: ADME; outline: as §2
Chain of Cytochrome P450 2C9 (P11712 whole entry): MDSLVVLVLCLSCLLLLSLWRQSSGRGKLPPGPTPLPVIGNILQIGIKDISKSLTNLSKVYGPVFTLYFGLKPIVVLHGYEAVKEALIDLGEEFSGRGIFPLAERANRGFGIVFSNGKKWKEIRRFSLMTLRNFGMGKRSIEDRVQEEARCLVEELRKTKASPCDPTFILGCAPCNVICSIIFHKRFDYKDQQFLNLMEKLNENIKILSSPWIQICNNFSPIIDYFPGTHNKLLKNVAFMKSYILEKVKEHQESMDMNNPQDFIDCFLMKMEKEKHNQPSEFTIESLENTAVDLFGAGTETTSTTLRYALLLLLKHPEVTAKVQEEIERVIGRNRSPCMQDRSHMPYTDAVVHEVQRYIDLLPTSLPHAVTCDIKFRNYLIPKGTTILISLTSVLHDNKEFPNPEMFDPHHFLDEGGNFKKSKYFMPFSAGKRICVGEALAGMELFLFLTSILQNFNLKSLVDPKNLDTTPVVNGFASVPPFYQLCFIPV

Cytochrome P450 2C19 = Cytochrome P450 2C19 (Homo sapiens, UniProt P33261); assay: Inhibition of human CYP2C19 by fluorescence assay; format: ADME; outline: as §2
Chain of Cytochrome P450 2C19 (P33261 whole entry): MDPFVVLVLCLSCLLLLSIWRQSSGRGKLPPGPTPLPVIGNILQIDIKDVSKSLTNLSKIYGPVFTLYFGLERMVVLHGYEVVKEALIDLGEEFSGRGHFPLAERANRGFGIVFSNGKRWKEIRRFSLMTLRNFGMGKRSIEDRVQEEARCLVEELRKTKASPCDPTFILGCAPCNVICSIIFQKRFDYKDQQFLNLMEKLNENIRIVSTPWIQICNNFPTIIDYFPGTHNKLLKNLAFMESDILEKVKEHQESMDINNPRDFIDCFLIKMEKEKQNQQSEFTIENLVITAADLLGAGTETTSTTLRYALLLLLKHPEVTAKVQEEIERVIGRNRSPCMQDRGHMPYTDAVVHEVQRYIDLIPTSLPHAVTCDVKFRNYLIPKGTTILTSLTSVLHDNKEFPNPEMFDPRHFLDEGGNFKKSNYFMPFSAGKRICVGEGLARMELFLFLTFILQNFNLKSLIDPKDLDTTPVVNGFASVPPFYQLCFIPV

Cytochrome P450 2D6 = Cytochrome P450 2D6 (Homo sapiens, UniProt P10635); assay: Inhibition of human […] by fluorescence assay; format: ADME; outline: as §2
Chain of Cytochrome P450 2D6 (P10635 whole entry): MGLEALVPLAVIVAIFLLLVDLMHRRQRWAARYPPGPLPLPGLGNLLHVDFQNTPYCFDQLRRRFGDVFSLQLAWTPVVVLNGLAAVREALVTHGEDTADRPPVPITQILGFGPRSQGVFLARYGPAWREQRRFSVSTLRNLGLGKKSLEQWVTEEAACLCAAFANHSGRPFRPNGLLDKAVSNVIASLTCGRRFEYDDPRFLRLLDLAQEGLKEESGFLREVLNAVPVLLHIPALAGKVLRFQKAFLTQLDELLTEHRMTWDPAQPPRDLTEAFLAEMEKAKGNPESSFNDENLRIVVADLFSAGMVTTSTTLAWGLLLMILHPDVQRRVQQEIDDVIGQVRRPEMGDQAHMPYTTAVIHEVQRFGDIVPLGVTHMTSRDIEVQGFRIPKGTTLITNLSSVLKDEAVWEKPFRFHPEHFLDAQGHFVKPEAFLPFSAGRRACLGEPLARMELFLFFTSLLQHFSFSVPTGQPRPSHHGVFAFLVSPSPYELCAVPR

Cytochrome P450 3A4 = Cytochrome P450 3A4 (Homo sapiens, UniProt P08684); assay: Inhibition of human CYP3A4 by fluorescence assay
Chain of Cytochrome P450 3A4 (P08684 whole entry): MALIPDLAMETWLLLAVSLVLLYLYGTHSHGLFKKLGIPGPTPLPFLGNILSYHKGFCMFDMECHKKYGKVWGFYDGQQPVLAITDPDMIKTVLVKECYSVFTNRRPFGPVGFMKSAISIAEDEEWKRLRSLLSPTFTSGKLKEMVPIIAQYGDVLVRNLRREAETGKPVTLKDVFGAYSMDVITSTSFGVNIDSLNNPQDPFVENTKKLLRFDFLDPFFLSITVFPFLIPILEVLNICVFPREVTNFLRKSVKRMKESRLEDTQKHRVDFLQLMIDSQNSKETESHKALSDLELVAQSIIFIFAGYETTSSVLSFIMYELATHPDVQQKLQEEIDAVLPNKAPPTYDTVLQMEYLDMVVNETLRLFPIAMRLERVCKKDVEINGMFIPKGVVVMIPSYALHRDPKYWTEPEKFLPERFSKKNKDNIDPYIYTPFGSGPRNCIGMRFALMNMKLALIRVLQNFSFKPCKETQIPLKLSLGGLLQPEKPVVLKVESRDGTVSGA

Homo sapiens = organism: Homo sapiens; assay: Selectivity for human recombinant SERT over human recombinant DAT
Rattus norvegicus [4] = assay: Increase in extracellular serotonin level in frontal cortex of free moving CD rat at 1 mg/kg, ip after 3 hrs by microdialysis; format: functional, organism-based; design: dose 1 mg/kg
Outline: (§3)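 Male CD rats, 280-310 g, with microdialysis probe in left medial prefrontal cortex, freely moving, locomotion recorded at the same time. Dosed ip at 0.1, 0.3 or 1 mg/kg. Dialysate collected every 20 min after 2 h of perfusion, for 3 h post dose. NA, DA and 5-HT by HPLC with electrochemical detection; two-way repeated-measures ANOVA.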

Rattus norvegicus [5] = assay: Increase in extracellular norepinephrine level in frontal cortex of free moving CD rat at 1 mg/kg, ip after 3 hrs by microdialysis; format: functional, organism-based; design: dose 1 mg/kg; outline: as §3
Rattus norvegicus [6] = assay: Increase in extracellular dopamine level in frontal cortex of free moving CD rat at 1 mg/kg, ip after 3 hrs by microdialysis; format: functional, organism-based; design: dose 1 mg/kg; outline: as §3
Rattus norvegicus [7] = assay: Enhancement of locomotor activity of CD rat at 1 mg/kg, ip; format: functional, organism-based; design: dose 1 mg/kg; outline: as §3
Mus musculus [8] = assay: Potentiation of 5-hydroxytryptophan-induced stereotpic behavior in po dosed CD1 mouse administered 120 mins before 5HTP challenge measured for 30 mins; format: functional, organism-based
Outline: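 CD-1 mice dosed orally 120 min before 5-HTP (100 mg/kg ip). Videotaped for 30 min and scored for hyperlocomotion, hind-limb abduction, flat body posture, head twitches/tremor and body tremor.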

Mus musculus [9] = assay: Increase in spontaneous locomotor activity in CD1 mouse at 3 mg/kg, po administered 120 mins before test measured for 30 mins; format: functional, organism-based; design: dose 3 mg/kg
Outline: (§4)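 CD-1 mice dosed orally at 3, 10 or 30 mg/kg, 120 min before test. Total distance travelled recorded over 30 min in infrared activity boxes.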

Mus musculus [10] = assay: Increase in spontaneous locomotor activity in CD1 mouse at 10 mg/kg, po administered 120 mins before test measured for 30 mins; format: functional, organism-based; design: dose 10 mg/kg; outline: as §4
Mus musculus [11] = assay: Increase in spontaneous locomotor activity in CD1 mouse at 30 mg/kg, po administered 120 mins before test measured for 30 mins; format: functional, organism-based; design: dose 30 mg/kg; outline: as §4
Mus musculus [12] = assay: Antidepressant-like activity in CD1 mouse assessed as reduction in immobility time at 3 mg/kg, po administered 120 mins before test by forced swimming test; format: functional, organism-based; design: dose 3 mg/kg
Outline: (§5)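 Naive male CD-1 mice, 25-30 g, dosed orally 120 min before the swim test. Immobility (floating upright, only small movements to keep the head above water) was scored over the last 4 min of a 6 min session by an observer blind to treatment, from video.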

Mus musculus [13] = assay: Antidepressant-like activity in CD1 mouse assessed as reduction in immobility time at 10 mg/kg, po administered 120 mins before test by forced swimming test; format: functional, organism-based; design: dose 10 mg/kg; outline: as §5
Mus musculus [14] = assay: Potentiation of 5-hydroxytryptophan-induced stereotpic behavior in CD1 mouse at 10 mg/kg, po administered 120 mins before 5HTP challenge measured for 30 mins; format: functional, organism-based; design: dose 10 mg/kg
Outline: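 Naive male CD-1 mice (25-30 g) were dosed orally 120 min before an ip injection of 5-HTP (100 mg/kg). Each mouse was then placed alone in a perspex box and videotaped. For the next 30 min, observers scored aimless hyperlocomotor activity, hind-limb abduction, flat body posture, head twitches/tremor and body tremor.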

[15] = biological target: T3, Sodium-dependent serotonin transporter; assay: Inhibition of [3H]serotonin reuptake at human SERT expressed in LLCPK cells by scintillation proximity assay; format: cell-based
Outline: (§6)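 Uptake-SPA on stably transfected LLCPK cells in HEPES buffer, pH 7.4. SERT: 25000 cells/well, 1.5 mg/mL beads, 35 nM [3H]serotonin. NET: 50000 cells/well, 1.5 mg/mL beads, 45 nM [3H]noradrenalin. DAT: 75000 cells/well, 2 mg/mL beads, 75 nM [3H]dopamine. Concentrations are those of the substrate addition. 1 h at room temperature; 4-parameter fit.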

[16] = biological target: T2, Sodium-dependent noradrenaline transporter; assay: Inhibition of [3H]noradrenalin reuptake at human NET expressed in LLCPK cells by scintillation proximity assay; format: cell-based; outline: as §6
[17] = biological target: T1, Sodium-dependent dopamine transporter; assay: Inhibition of [3H]dopamine reuptake at human DAT expressed in LLCPK cells by scintillation proximity assay; format: cell-based; outline: as §6
[18] = biological target: T3, Sodium-dependent serotonin transporter; assay: Displacement of [3H]citalopram from human recombinant SERT expressed in LLCPK cells by liquid scintillation counting; format: cell-based
Outline: (§7)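 Filtration binding on stably transfected LLCPK cell membranes, 2 h at room temperature. SERT: 0.25 nM [3H]citalopram, about 2.5 μg protein/well, NSB with 10 μM fluoxetine. NET: 1.5 nM [3H]nisoxetine, 4.8 μg/well, NSB with 10 μM desipramine. DAT: 10 nM [3H]WIN-35,428, 9.6 μg/well, NSB with 10 μM GBR-12909. Filter-bound radioactivity counted; 4-parameter fit, pKi by Cheng-Prusoff.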

[19] = biological target: T2, Sodium-dependent noradrenaline transporter; assay: Displacement of [N-methyl-3H]nisoxetine from human recombinant NET expressed in LLCPK cells by liquid scintillation counting; format: cell-based; outline: as §7
[20] = biological target: T1, Sodium-dependent dopamine transporter; assay: Displacement of [N-methyl-3H]WIN-35428 from human recombinant DAT expressed in LLCPK cells by liquid scintillation counting; format: cell-based; outline: as §7
[21] = biological target: Sodium-dependent serotonin transporter (Rattus norvegicus, UniProt P31652); assay: Displacement of [3H]citalopram from rat cortex SERT by filtration binding assay
Chain of Sodium-dependent serotonin transporter (Rattus norvegicus, UniProt P31652) (P31652 whole entry): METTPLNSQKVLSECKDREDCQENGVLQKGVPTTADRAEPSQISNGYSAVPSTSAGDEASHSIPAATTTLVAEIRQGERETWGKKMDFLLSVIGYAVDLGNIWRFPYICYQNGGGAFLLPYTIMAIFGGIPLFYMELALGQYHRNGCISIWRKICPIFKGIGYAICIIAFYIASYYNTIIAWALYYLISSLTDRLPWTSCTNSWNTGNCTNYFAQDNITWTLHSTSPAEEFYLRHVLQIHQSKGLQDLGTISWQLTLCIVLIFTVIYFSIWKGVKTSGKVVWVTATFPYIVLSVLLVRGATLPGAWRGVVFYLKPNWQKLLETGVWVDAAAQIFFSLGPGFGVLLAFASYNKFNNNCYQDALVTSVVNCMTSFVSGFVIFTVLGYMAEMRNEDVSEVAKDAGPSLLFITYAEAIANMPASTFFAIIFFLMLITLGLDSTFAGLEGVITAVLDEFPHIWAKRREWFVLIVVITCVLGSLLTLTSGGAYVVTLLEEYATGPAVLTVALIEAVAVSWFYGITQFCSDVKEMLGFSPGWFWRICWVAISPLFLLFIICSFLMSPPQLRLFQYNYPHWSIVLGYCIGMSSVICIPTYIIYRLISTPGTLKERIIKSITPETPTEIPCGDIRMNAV
Outline: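 Native brain tissue filtration binding, run as for the recombinant transporters. SERT on rat or mouse cortex (20 and 7 μg protein/well respectively). NET on rat hippocampus (40 μg/well). DAT on rat striatum (20 μg/well).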

Liver microsomes [22] = assay: Intrinsic clearance in human liver microsomes assessed per gram of protein at 0.5 uM after 30 mins by HPLC-MS/MS analysis; format: ADME, Microsome; conditions: microsomes, 0.5 h, 0.5 µM
Outline: (§8)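 Compound at 0.5 μM with rat or human liver microsomes (0.5 mg protein/mL), 50 mM phosphate, pH 7.4, 37 °C, started with NADPH. Sampled at 0-30 min, acetonitrile quench, HPLC-MS/MS. CLi from first-order elimination constant, scaled assuming 52.5 mg microsomal protein/g.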

Liver microsomes [23] = assay: Intrinsic clearance in rat liver microsomes assessed per gram of protein at 0.5 uM after 30 mins by HPLC-MS/MS analysis; format: ADME, Microsome; conditions: microsomes, 0.5 h, 0.5 µM; outline: as §8
[24] = Blood clearance in rat; format: ADME, organism-based
[25] = Half life in rat; format: ADME, organism-based; conditions: in vivo
[26] = Volume of distribution in rat; format: ADME, organism-based; conditions: in vivo
[27] = Bioavailability in rat; format: ADME, organism-based; conditions: in vivo
[28] = Ratio of drug level in brain to blood in rat; format: ADME, tissue-based; conditions: read-out: BBR
[29] = Fraction unbound in rat brain; format: ADME, tissue-based; conditions: brain

SMILES: Clc1ccc([C@@]2(COC3CCC3)[C@@H]3CNC[C@@H]32)cc1Cl
- Ki [1]: 6.31 nM
- Ki [2]: 2.51 nM
- Ki [3]: 0.398 nM
- IC50 (Cytochrome P450 1A2): > 10000 nM
- IC50 (Cytochrome P450 2C9): > 10000 nM
- IC50 (Cytochrome P450 2C19): > 10000 nM
- IC50 (Cytochrome P450 2D6): > 10000 nM
- IC50 (Cytochrome P450 3A4): 3000 nM

SMILES: Clc1ccc([C@@]2(COCC3CC3)[C@@H]3CNC[C@@H]32)cc1Cl
- Ki [1]: 10 nM
- Ki [2]: 7.94 nM
- Ki [3]: 0.631 nM
- IC50 (Cytochrome P450 1A2): > 10000 nM
- IC50 (Cytochrome P450 2C9): > 10000 nM
- IC50 (Cytochrome P450 2C19): > 10000 nM
- IC50 (Cytochrome P450 2D6): 1000 nM

SMILES: CCOC[C@H]1[C@@H]2CNC[C@@]21c1ccc(Cl)c(Cl)c1
- Selectivity ratio (Homo sapiens): 50
- Activity (Rattus norvegicus [4]): Active
- Activity (Rattus norvegicus [5]): Active
- Activity (Rattus norvegicus [6]): Active
- Activity (Rattus norvegicus [7]): Active
- Activity (Mus musculus [8]): Dose-dependent effect
- Activity (Mus musculus [9]): inactive
- Activity (Mus musculus [10]): Active
- Activity (Mus musculus [11]): inactive
- Activity (Mus musculus [12]): Active
- Activity (Mus musculus [13]): Active

SMILES: CN(C)CCCC1(c2ccc(F)cc2)OCc2cc(C#N)ccc21 (centres undefined)
- Activity (Mus musculus [14]): Active

SMILES: COCC[C@H]1[C@]2(C)CNC[C@]12c1ccc(Cl)c(Cl)c1 (relative stereo)
- Ki [1]: 50.1 nM
- Ki [2]: 1 nM
- Ki [3]: 0.251 nM
- IC50 [15]: 1.58 nM
- IC50 [16]: 0.398 nM
- IC50 [17]: 15.8 nM

SMILES: COC[C@H]1[C@@H]2CNC[C@@]21c1ccc(Cl)c(Cl)c1 (relative stereo)
- Ki [1]: 56.2 nM
- Ki [2]: 1.74 nM
- Ki [3]: 0.759 nM
- Ki [18]: 0.741 nM
- Ki [19]: 4.57 nM
- Ki [20]: 85.1 nM
- Ki [21]: 1.78 nM
- IC50 (Cytochrome P450 1A2): > 6000 nM
- IC50 (Cytochrome P450 2C9): > 6000 nM
- IC50 (Cytochrome P450 2C19): > 6000 nM
- IC50 (Cytochrome P450 2D6): > 6000 nM
- IC50 (Cytochrome P450 3A4): > 6000 nM
- CL (Liver microsomes [22]): < 0.5 mL/min/g
- CL (Liver microsomes [23]): 3.8 mL/min/g
- clearance [24]: 16 mL/min/kg
- half-life [25]: 2.4 h
- Vd [26]: 2.9 L/kg
- bioavailability [27]: 94%
- Kp [28]: 4
- fraction unbound [29]: 0.027

SMILES: Cc1csc(C[C@H]2[C@@H]3CNC[C@@]32c2ccc(Cl)c(Cl)c2)n1 (relative stereo)
- Ki [1]: 20 nM
- Ki [2]: 0.126 nM
- Ki [3]: 0.0794 nM
- IC50 [15]: 1 nM
- IC50 [16]: 0.251 nM
- IC50 [17]: 20 nM
